OX1R antag-1: OX1R (HCRTR1) antagonists, primary screen, fluorescence, CHO/OX1R cells, Fluo-8 calcium, orexin A; Orexin/Hypocretin receptor type 1 (Homo sapiens), O43613; Fluo-8 calcium fluorescence; inhibition, % at 5 µM; hit rate 0.43% among 330,000;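 active = inhibition above its plate's threshold, mean inhibition of all tested compounds on the plate plus 3 SD, cut at about 37% in these data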
Target sequence (O43613 whole entry, looked up): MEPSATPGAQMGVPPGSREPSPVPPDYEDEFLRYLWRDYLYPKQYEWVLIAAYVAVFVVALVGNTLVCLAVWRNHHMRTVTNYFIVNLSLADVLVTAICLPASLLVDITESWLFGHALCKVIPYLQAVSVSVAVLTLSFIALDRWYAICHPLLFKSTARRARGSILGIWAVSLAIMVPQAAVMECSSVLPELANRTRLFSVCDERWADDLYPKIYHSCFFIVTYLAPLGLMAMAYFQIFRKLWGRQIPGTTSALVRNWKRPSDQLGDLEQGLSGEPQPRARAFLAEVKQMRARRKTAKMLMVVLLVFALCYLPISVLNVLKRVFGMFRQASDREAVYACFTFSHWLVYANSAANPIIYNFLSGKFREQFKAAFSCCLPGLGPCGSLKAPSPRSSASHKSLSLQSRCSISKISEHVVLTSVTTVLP
TAAR1 agonist: human TAAR1 agonists, primary screen, Fluo-8 calcium fluorescence, CHO RD-HGA16 cells; vehicle wells 0%, saturating PEA agonist 100%; AID 624467, 2012; activation, % at 3 µM; hit rate 0.99% among 360,000;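 active = activation above the mean activation of all test compounds in the run plus 3 SD, cut at about 38% in these data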
Target sequence (Q96RJ0 whole entry, looked up): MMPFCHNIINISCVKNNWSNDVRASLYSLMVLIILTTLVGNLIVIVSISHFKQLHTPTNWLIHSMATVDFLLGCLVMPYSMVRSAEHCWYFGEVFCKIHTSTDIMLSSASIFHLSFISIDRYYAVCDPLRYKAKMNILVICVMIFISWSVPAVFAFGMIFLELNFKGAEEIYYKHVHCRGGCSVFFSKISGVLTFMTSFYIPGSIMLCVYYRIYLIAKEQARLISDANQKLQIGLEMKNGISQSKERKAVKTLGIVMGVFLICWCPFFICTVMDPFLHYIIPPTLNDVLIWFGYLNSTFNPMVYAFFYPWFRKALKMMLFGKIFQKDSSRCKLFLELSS
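Signal – calcium-sensitive Fluo-8 signal, excitation 470-495, emission 515-575 nm · System – RD-HGA16 (CHO) cells co-expressing Gα16 and hTAAR1 · Incubation – 17-24 h seeding, 75 min 37 °C dye, 30 min RT · Compound dosing – 3 µM single concentration · Repeats – no replicates (n 1)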
OX1R antag-2: antagonists of human orexin 1 receptor (OX1R). Orexin/Hypocretin receptor type 1 (Homo sapiens), O43613. OX1R-expressing cells, FRET antagonist read-out. inhibition, % at 6.6 µM. hit rate 1.8% among 330,000; in the data active = inhibition mostly above about 38%, no sharp cut-off; inactive = mostly below about 40%
CHO parental Ca: ATP-evoked calcium signal inhibitors, parental CHO, primary screen, counter-screen for OX1R antagonist project, cell-based, fluorescence, Fluo-8 calcium dye | parental CHO-K1, ATP-induced calcium, Fluo-8 fluorescence | inhibition, % at 5.6 µM | hit rate 0.63% among 330,000 | AID 463079, 2010;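 active = inhibition above that plate's mean sample inhibition plus 3 SD, cut at about 26% in these data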
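Material – parental CHO cells · Reagent – ATP stimulus · Compound – single nominal dose of 5.6 µM per compound · Detection – Fluo-8 fluorescence · Read-out basis – percent inhibition of calcium signal · Controls – ATP-challenged DMSO wells low, unchallenged DMSO wells high · Repeats – no replicates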
TAAR1 antag: human TAAR1 antagonists, primary screen, Fluo-8 calcium fluorescence, CHO RD-HGA16 cells. antagonist. Trace amine-associated receptor 1 (Homo sapiens), Q96RJ0. inhibition, % at 3 µM. hit rate 1.5% among 360,000. AID 624466, 2012;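 active = inhibition above a per-plate cutoff, the mean inhibition of test compounds on that plate plus 3 SD, cut at about 49% in these data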
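Test system – hTAAR1-expressing CHO RD-HGA16 cells, Gα16-coupled · Also added – β-PEA at EC80 concentration, post-compound challenge · Compound – 3 µM, single point · Incubation – dye loading 75 min at 37 °C, then 30 min room temperature · Measured by – Fluo-8 intracellular calcium dye fluorescence, real-time kinetic reads · Benchmarks – vehicle and agonist controls · Replicates – singlicate, one well per test compound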
OX1R HTRF conf: OX1R (HCRTR1) antagonists, confirmation, cell-based, HTRF; shares compounds with OX1R antag-2; OX1R-expressing cells, HTRF antagonist assay; inhibition, % at 6.6 µM; hit rate 49% among 1,800; in the data active = inhibition above about 55%;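 note: CHO cells expressing OX1R stimulated with orexin A at about EC80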
CHO-K1 HTRF: signal inhibition in parental CHO-K1 cells, counter-screen for OX1R antagonist project, cell-based, HTRF; shares compounds with OX1R antag-2; HTRF counterscreen; inhibition, % at 6.6 µM; hit rate 48% among 1,800; AID 493232, 2011; in the data active = inhibition above about 17%
Large screens that a line does not name were inactive (follow-up assays come after a bar, where shown). The list is not random: actives were taken first. Their share in the collection is about 3.9%.

O=C(NCC1COc2ccccc2O1)c1ccc(Cl)c(S(=O)(=O)N2CCOCC2)c1 (stereo not given)	none
CCOC(=O)Nc1nn(-c2ccc(C)cc2)c(=O)c(C#N)c1C	OX1R antag-2 120.2 | OX1R HTRF conf 58.1 | CHO-K1 HTRF 61.4
CCN(CC(=O)Nc1sc2c(c1C#N)CCCC2)Cc1nc2ccccc2c(=O)[nH]1	OX1R antag-2 83 | OX1R HTRF conf 58 | CHO-K1 HTRF inactive
OC[C@@H]1CN(Cc2cccc(C(F)(F)F)c2)C[C@H](n2cnc3c(NCc4ccc(F)cc4)ncnc32)O1	none (no result: OX1R antag-1, OX1R antag-2, CHO parental Ca)
O=C(NCc1ccccn1)Nc1cccc(Cl)c1	none
CCCN1CCCCC(NC(=O)COCc2ccccc2)C1=O (stereo not given)	none (no result: OX1R antag-1, OX1R antag-2, CHO parental Ca)
CC1(C)CC(=O)C=C(C#CC2CC2)C1	none (no result: OX1R antag-1, OX1R antag-2, CHO parental Ca)
COc1cccc(/C=N/NC(=O)c2c(-c3ccccc3)noc2C)c1O	OX1R antag-2 98 | OX1R HTRF conf inactive | CHO-K1 HTRF inactive
C#Cc1cccc(Nc2nc(NCc3ccccc3)nc3ccsc23)c1	none (no result: OX1R antag-1, OX1R antag-2, CHO parental Ca)
CC(=O)c1c(C)n([O-])c2cc(F)c(F)cc2[n+]1=O	OX1R antag-2 81.0 | OX1R HTRF conf 67.4 | CHO-K1 HTRF 54.4
COC(=O)C1=C(C)N(C)C(=NCc2ccc3c(c2)OCO3)NC1c1ccc(C(F)(F)F)cc1 (stereo not given)	none (no result: OX1R antag-1, OX1R antag-2, CHO parental Ca)
Cc1ccc2[nH]c(O)c(N=NC(=O)c3ccc(NS(=O)(=O)c4cccs4)cc3)c2c1	none
CCN(C(=O)CN1C(=O)c2ccc([N+](=O)[O-])cc2C1=O)C1CCS(=O)(=O)C1 (stereo not given)	OX1R antag-2 90.5 | OX1R HTRF conf 63.8 | CHO-K1 HTRF 73.7
CC1CCCCC1NC(=O)COC(=O)COc1ccccc1F (stereo not given)	none
COCCn1c(=N)c(C(=O)NCCc2ccccc2)cc2c(=O)n3cccc(C)c3nc21	none
COc1ccc(N=Nc2nc3cc(Br)c(Br)cc3n2C)c(OC)c1	OX1R antag-2 83.8 | OX1R HTRF conf 87.5 | CHO-K1 HTRF 18.8
COCCn1c(=N)c(C(=O)NCc2ccco2)cc2c(=O)n3cc(C)ccc3nc21	OX1R antag-2 107.7 | OX1R HTRF conf inactive | CHO-K1 HTRF 68.9
Cn1nccc1C(=O)N1CCCC(N2CCN(Cc3ccc4c(c3)OCO4)CC2)C1 (stereo not given)	none (no result: OX1R antag-1, OX1R antag-2, CHO parental Ca)
CN1C(=O)/C(=C2/C=Cc3ccccc3N2CCCS(=O)(=O)O)SC1=S	OX1R antag-2 100 | OX1R HTRF conf 59 | CHO-K1 HTRF 97
O=[N+]([O-])c1ccc2c(c1)C(O)n1ncnc1S2 (stereo not given)	OX1R antag-2 107.9 | OX1R HTRF conf inactive | CHO-K1 HTRF 48.5
CC(=O)c1ccc(NC(=O)C(C)Sc2nnc(C3CCCCC3)o2)cc1 (stereo not given)	none
COC(=O)c1cn(NC(=O)Cc2ccc(Cl)c(Cl)c2)c(=O)c2ccccc12	OX1R antag-2 87 | OX1R HTRF conf 81 | CHO-K1 HTRF inactive
Cc1[nH]n(-c2ccccc2)c(=O)c1/C=N/Nc1nncc(-c2ccccc2)n1	OX1R antag-2 80.2 | OX1R HTRF conf inactive | CHO-K1 HTRF inactive
N=c1c(C(=O)NCc2ccco2)cc2c(=O)n3ccccc3nc2n1CCc1ccccc1	OX1R antag-2 114.0 | OX1R HTRF conf inactive | CHO-K1 HTRF 41.9
CC(=O)c1ccccc1OCCOc1ccccc1C(C)=O	none
O=C1C2=C(c3ccccc31)[N+](=O)C1CCCCC1N2[O-] (stereo not given)	OX1R antag-2 112 | OX1R HTRF conf inactive | CHO-K1 HTRF 44
COCCCNC(=O)CN1C(=O)/C(=C\c2ccc(C)cc2)Sc2ccccc21	OX1R antag-2 78 | OX1R HTRF conf inactive | CHO-K1 HTRF inactive
CN1C(=O)C2(N=c3ccccc3=N2)c2ccccc21	OX1R antag-2 79.0 (no result: TAAR1 agonist, TAAR1 antag) | OX1R HTRF conf 86.4 | CHO-K1 HTRF inactive
O=C(Nc1cccc(Oc2ccccc2)c1)C1Cc2c(-c3ccccc3)ccnc2O1 (stereo not given)	none (no result: OX1R antag-1, OX1R antag-2, CHO parental Ca)
Cc1cccc2nc(-c3cccc(NC(=O)c4ccc(Cl)cc4)c3)cn12	OX1R antag-2 84 | OX1R HTRF conf 79 | CHO-K1 HTRF 24
O=[N+]([O-])c1cccc(COc2ncnc3cc([N+](=O)[O-])ccc23)c1	OX1R antag-2 91.4 | OX1R HTRF conf inactive | CHO-K1 HTRF 48.5
COc1ccc(CCNC(=O)c2cc3c(=O)n4ccccc4nc3n(CCN3CCOCC3)c2=N)cc1	none
O=C(CCCN1C(=O)C2CCCCN2C1=O)N1CCN(c2ccc([N+](=O)[O-])cc2)CC1 (stereo not given)	OX1R antag-2 79.0 | OX1R HTRF conf inactive | CHO-K1 HTRF 24.8
COc1ccccc1N(C)S(=O)(=O)c1ccc(Cl)c(C(=O)Nc2ccccc2N2CCOCC2)c1	none (no result: OX1R antag-1, OX1R antag-2, CHO parental Ca)
CCOC(=O)c1c(C)nc2c3ccccc3ccn12	OX1R antag-2 90.4 | OX1R HTRF conf 58.2 | CHO-K1 HTRF inactive
CCNC(=O)COC(=O)/C=C/c1ccccc1[N+](=O)[O-]	none
Cc1cnnc2ccc3c(no[n+]3[O-])c12	OX1R antag-2 126 | OX1R HTRF conf inactive | CHO-K1 HTRF 54
Cc1cccn2c(=O)c3cc(C(=O)NCCN4CCOCC4)c(=N)n(CCc4ccccc4)c3nc12	OX1R antag-2 109 | OX1R HTRF conf 57 | CHO-K1 HTRF 72
O=C(NCc1ccco1)c1ccc(C(=O)NCc2ccco2)cc1	none (no result: OX1R antag-1, OX1R antag-2, CHO parental Ca)
COC(=O)c1cc2c(c3c4cc(F)ccc4n(S(=O)(=O)c4cccc(C)c4)c13)C(=O)N(Cc1ccc(C(F)(F)F)cc1)C2	none (no result: OX1R antag-1, OX1R antag-2, CHO parental Ca)
O=C(COc1ncnc2cc([N+](=O)[O-])ccc12)NCc1ccc2c(c1)OCO2	OX1R antag-2 80.7 | OX1R HTRF conf inactive | CHO-K1 HTRF 44.9
O=C1OCc2cccc([N+](=O)[O-])c21	OX1R antag-2 79 | OX1R HTRF conf inactive | CHO-K1 HTRF 33
C=CCNc1sc(C(=O)c2ccccc2)c(N)c1-c1nc2ccccc2s1	OX1R antag-2 92.9 (no result: TAAR1 agonist, TAAR1 antag) | OX1R HTRF conf inactive | CHO-K1 HTRF inactive
COc1ccc(COn2c(=O)c(C)[n+]([O-])c3ccccc32)cc1OC	none
CN(C1CCS(=O)(=O)C1)S(=O)(=O)c1cccc2nsnc12 (stereo not given)	OX1R antag-2 90.4 | OX1R HTRF conf inactive | CHO-K1 HTRF 41.2
O=C(Nc1ccccc1C(=O)N1CCNCC1)c1ccco1	none (no result: TAAR1 agonist, TAAR1 antag)
CC(C)c1ccc(NC(=O)CCCN2C(=S)NC(C)(C)CC2C)cc1 (stereo not given)	OX1R antag-2 99.5 | OX1R HTRF conf inactive | CHO-K1 HTRF inactive
Cc1cccc(NC(=O)Nc2cccc(C#N)c2)n1	OX1R antag-2 91 | OX1R HTRF conf inactive | CHO-K1 HTRF inactive

High-throughput results: PubChem, The Scripps Research Institute Molecular Screening Center
